# ChEMBL document CHEMBL1806409, “Design, synthesis and biological evaluation of novel 4-thiazolidinones containing indolin-2-one moiety as potential antitumor agent” (Eur J Med Chem, 2011)
# Assays:
# NCI-H460 = assay: Cytotoxicity against human H460 cells assessed as cell growth inhibition after 72 hrs by MTT assay; assay type: functional, cell-based; conditions: NCI-H460, 72 h
# Outline: (§1)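 Cancer lines grown in MEM with 10% FBS. About 4 × 10³ cells/well were seeded in MEM and incubated 24 h at 37 °C, 5% CO₂. Compounds were then added at final concentrations and exposure ran 72 h. MTT was added for 4 h at 37 °C and formazan dissolved in DMSO. Absorbance was read at 492 nm against a 630 nm reference. IC50 is the average of three determinations.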
# MDA-MB-231 = assay: Cytotoxicity against human MDA-MB-231 cells assessed as cell growth inhibition after 72 hrs by MTT assay; assay type: functional, cell-based; conditions: MDA-MB-231, 72 h; outline: as §1
# HT-29 [1] = assay: Cytotoxicity against human HT-29 cells assessed as cell growth inhibition after 72 hrs by MTT assay; assay type: functional, cell-based; conditions: HT-29, 72 h; outline: as §1
# WI-38 [2] = assay: Cytotoxicity against human WI38 cells assessed as cell growth inhibition after 72 hrs by MTT assay; assay type: cell-based; conditions: WI-38, 72 h
# Outline: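 WI-38 normal human fetal lung fibroblasts were seeded at about 4 × 10³ cells/well and held 24 h at 37 °C, 5% CO₂, then exposed to compounds for 72 h. MTT was given for 4 h at 37 °C and formazan dissolved in DMSO. A492 was read with a 630 nm reference, and IC50 was averaged from three runs.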
# SMMC-7721 = assay: Cytotoxicity against human SMMC7721 cells assessed as cell growth inhibition after 72 hrs by MTT assay; assay type: functional, cell-based; conditions: SMMC-7721, 72 h; outline: as §1
# HT-29 [3] = assay: Selectivity index, ratio of IC50 for human WI38 cells to IC50 for human HT-29 cells; assay type: functional
# Outline: (§2)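 The index is the IC50 in WI-38 normal fibroblasts divided by the IC50 in the cancer line (H460 or HT-29). Each IC50 comes from a 72 h MTT growth-inhibition assay averaged over three determinations.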
# WI-38 [4] = assay: Selectivity index, ratio of IC50 for human WI38 cells to IC50 for human H460 cells; assay type: functional; outline: as §2
compound,measurement,setting,value
CN(C)CCN1C(=O)/C(=C/c2ccc(O)cc2)SC1=S,IC50,NCI-H460,46.1 µM
same,IC50,MDA-MB-231,84.2 µM
same,IC50,HT-29 [1],59.7 µM
Cc1ccc2c(c1)/C(=c1/sc(=Cc3ccc4c(c3)OCO4)c(=O)n1CCN(C)C)C(=O)N2,IC50,NCI-H460,4.03 µM
same,IC50,MDA-MB-231,8.1 µM
same,IC50,HT-29 [1],1.03 µM
CN(C)CCn1c(=O)c(=Cc2ccc3c(c2)OCO3)s/c1=C1\C(=O)Nc2cc(F)ccc21,IC50,NCI-H460,2.81 µM
same,IC50,MDA-MB-231,2.42 µM
same,IC50,HT-29 [1],1.36 µM
CN(C)CCn1c(=O)c(=Cc2ccc(O)cc2)s/c1=C1\C(=O)Nc2ccccc21 (mixture of isomers),IC50,NCI-H460,0.98 µM
same,IC50,MDA-MB-231,4.28 µM
same,IC50,HT-29 [1],1.39 µM
Cc1ccc2c(c1)/C(=c1/sc(=Cc3ccc(O)cc3)c(=O)n1CCN(C)C)C(=O)N2 (mixture of isomers),IC50,NCI-H460,1.77 µM
same,IC50,MDA-MB-231,1.32 µM
same,IC50,HT-29 [1],2.29 µM
COc1cc(C=c2s/c(=C3\C(=O)Nc4ccc(F)cc43)n(CCN(C)C)c2=O)cc(OC)c1OC (mixture of isomers),IC50,NCI-H460,1.7 µM
same,IC50,MDA-MB-231,1.9 µM
same,IC50,WI-38 [2],8.1 µM
same,IC50,SMMC-7721,6.06 µM
same,IC50,HT-29 [1],2.53 µM
CCN(CC)CCCn1c(=O)c(=Cc2ccc3c(c2)OCO3)s/c1=C1\C(=O)Nc2ccccc21 (mixture of isomers),IC50,NCI-H460,1.02 µM
same,IC50,MDA-MB-231,1.12 µM
same,IC50,WI-38 [2],3.93 µM
same,IC50,SMMC-7721,3.41 µM
same,IC50,HT-29 [1],0.91 µM
CCN(CC)CCCn1c(=O)c(=Cc2ccc3c(c2)OCO3)s/c1=C1\C(=O)Nc2ccc(C)cc21 (mixture of isomers),IC50,NCI-H460,1.86 µM
same,IC50,MDA-MB-231,3.1 µM
same,IC50,HT-29 [1],2.11 µM
CCN(CC)CCCn1c(=O)c(=Cc2ccc3c(c2)OCO3)s/c1=C1\C(=O)Nc2ccc(F)cc21 (mixture of isomers),IC50,NCI-H460,0.075 µM
same,Ratio IC50,HT-29 [3],279
same,IC50,MDA-MB-231,0.77 µM
same,IC50,WI-38 [2],6.98 µM
same,IC50,SMMC-7721,1.95 µM
same,IC50,HT-29 [1],0.025 µM
same,Ratio IC50,WI-38 [4],93
CCN(CC)CCCn1c(=O)c(=Cc2ccc3c(c2)OCO3)s/c1=C1\C(=O)Nc2cc(F)ccc21 (mixture of isomers),IC50,NCI-H460,1.91 µM
same,IC50,MDA-MB-231,4.13 µM
same,IC50,WI-38 [2],8.3 µM
same,IC50,SMMC-7721,4.02 µM
same,IC50,HT-29 [1],0.19 µM
CCN(CC)CCCn1c(=O)c(=Cc2ccc3c(c2)OCO3)s/c1=C1\C(=O)Nc2ccc(Cl)cc21 (mixture of isomers),IC50,NCI-H460,1 µM
same,IC50,MDA-MB-231,3.13 µM
same,IC50,WI-38 [2],3.32 µM
same,IC50,SMMC-7721,3.12 µM
same,IC50,HT-29 [1],0.437 µM
CCN(CC)CCCn1c(=O)c(=Cc2ccc(F)c(F)c2)s/c1=C1\C(=O)Nc2ccc(F)cc21 (mixture of isomers),IC50,NCI-H460,1.3 µM
same,IC50,MDA-MB-231,1.22 µM
same,IC50,WI-38 [2],4.3 µM
same,IC50,SMMC-7721,3.07 µM
same,IC50,HT-29 [1],0.64 µM
CCN(CC)CCCn1c(=O)c(=Cc2ccc(F)c(F)c2)s/c1=C1\C(=O)Nc2cc(F)ccc21 (mixture of isomers),IC50,NCI-H460,1.12 µM
same,IC50,MDA-MB-231,2.9 µM
same,IC50,WI-38 [2],4.45 µM
same,IC50,SMMC-7721,5.33 µM
same,IC50,HT-29 [1],0.028 µM
CCN(CC)CCCn1c(=O)c(=Cc2ccc(F)cc2F)s/c1=C1\C(=O)Nc2ccccc21 (mixture of isomers),IC50,NCI-H460,5.47 µM
same,IC50,MDA-MB-231,> 200 µM
same,IC50,HT-29 [1],> 200 µM
CCN(CC)CCCn1c(=O)c(=Cc2ccc(F)cc2F)s/c1=C1\C(=O)Nc2cc(F)ccc21 (mixture of isomers),IC50,NCI-H460,2.33 µM
same,IC50,MDA-MB-231,2.1 µM
same,IC50,HT-29 [1],1.52 µM
CCN(CC)CCCn1c(=O)c(=Cc2ccc(F)cc2F)s/c1=C1\C(=O)Nc2ccc(Cl)cc21 (mixture of isomers),IC50,NCI-H460,6.1 µM
same,IC50,MDA-MB-231,> 200 µM
same,IC50,HT-29 [1],> 200 µM
CCN(CC)CCCn1c(=O)c(=Cc2cc(OC)c(OC)c(OC)c2)s/c1=C1\C(=O)Nc2ccccc21 (mixture of isomers),IC50,NCI-H460,1.67 µM
same,IC50,MDA-MB-231,2.39 µM
same,IC50,HT-29 [1],1.97 µM
CCN(CC)CCCn1c(=O)c(=Cc2cc(OC)c(OC)c(OC)c2)s/c1=C1\C(=O)Nc2ccc(C)cc21 (mixture of isomers),IC50,NCI-H460,2.67 µM
same,IC50,MDA-MB-231,> 200 µM
same,IC50,HT-29 [1],> 200 µM
CCN(CC)CCCn1c(=O)c(=Cc2cc(OC)c(OC)c(OC)c2)s/c1=C1\C(=O)Nc2ccc(F)cc21 (mixture of isomers),IC50,NCI-H460,0.78 µM
same,IC50,MDA-MB-231,> 200 µM
same,IC50,WI-38 [2],2.02 µM
same,IC50,SMMC-7721,2.21 µM
same,IC50,HT-29 [1],> 200 µM
CN(C)CCn1c(=O)c(=Cc2ccc(O)cc2)s/c1=C1\C(=O)Nc2ccc(F)cc21 (mixture of isomers),IC50,NCI-H460,1.27 µM
same,IC50,MDA-MB-231,4.2 µM
same,IC50,HT-29 [1],1.48 µM
CN(C)CCn1c(=O)c(=Cc2ccc(O)cc2)s/c1=C1\C(=O)Nc2cc(F)ccc21 (mixture of isomers),IC50,NCI-H460,1.43 µM
same,IC50,MDA-MB-231,3.45 µM
same,IC50,HT-29 [1],2.27 µM
CN(C)CCn1c(=O)c(=Cc2ccc(O)cc2)s/c1=C1\C(=O)Nc2ccc(Cl)cc21 (mixture of isomers),IC50,NCI-H460,2.03 µM
same,IC50,MDA-MB-231,3.25 µM
same,IC50,HT-29 [1],2.46 µM
CN(C)CCn1c(=O)c(=Cc2ccc(O)cc2)s/c1=C1\C(=O)Nc2ccc(Br)cc21 (mixture of isomers),IC50,NCI-H460,1.11 µM
same,IC50,MDA-MB-231,2.52 µM
same,IC50,HT-29 [1],1.92 µM
COc1ccc(C=c2s/c(=C3\C(=O)Nc4cc(F)ccc43)n(CCN(C)C)c2=O)cc1 (mixture of isomers),IC50,NCI-H460,2.2 µM
same,IC50,MDA-MB-231,2.09 µM
same,IC50,HT-29 [1],2.3 µM
CN(C)CCn1c(=O)c(=Cc2ccc(F)c(F)c2)s/c1=C1\C(=O)Nc2ccc(F)cc21 (mixture of isomers),IC50,NCI-H460,44.7 µM
same,IC50,MDA-MB-231,9.48 µM
same,IC50,HT-29 [1],3.09 µM
CN(C)CCn1c(=O)c(=Cc2ccc(F)c(F)c2)s/c1=C1\C(=O)Nc2cc(F)ccc21 (mixture of isomers),IC50,NCI-H460,6.4 µM
same,IC50,MDA-MB-231,25 µM
same,IC50,HT-29 [1],12.1 µM
Cc1ccc2c(c1)/C(=c1/sc(=Cc3ccc(F)c(F)c3)c(=O)n1CCN(C)C)C(=O)N2 (mixture of isomers),IC50,NCI-H460,59.7 µM
same,IC50,MDA-MB-231,> 200 µM
same,IC50,HT-29 [1],7.43 µM
CN(C)CCn1c(=O)c(=Cc2ccc(F)cc2F)s/c1=C1\C(=O)Nc2cc(F)ccc21 (mixture of isomers),IC50,NCI-H460,3.2 µM
same,IC50,MDA-MB-231,8.44 µM
same,IC50,HT-29 [1],6.46 µM
COc1ccc(C=c2s/c(=C3\C(=O)Nc4ccc(Cl)cc43)n(CCN(C)C)c2=O)c(OC)c1 (mixture of isomers),IC50,NCI-H460,10.6 µM
same,IC50,MDA-MB-231,3.83 µM
same,IC50,HT-29 [1],1.53 µM
COc1ccc(C=c2s/c(=C3\C(=O)Nc4cc(F)ccc43)n(CCN(C)C)c2=O)c(OC)c1 (mixture of isomers),IC50,NCI-H460,20.5 µM
same,IC50,MDA-MB-231,4.83 µM
same,IC50,WI-38 [2],3.01 µM
same,IC50,SMMC-7721,6.81 µM
same,IC50,HT-29 [1],0.868 µM
COc1ccc(OC)c(C=c2s/c(=C3\C(=O)Nc4cc(F)ccc43)n(CCN(C)C)c2=O)c1 (mixture of isomers),IC50,NCI-H460,7.15 µM
same,IC50,MDA-MB-231,14.5 µM
same,IC50,HT-29 [1],4.45 µM
COc1ccc(OC)c(C=c2s/c(=C3\C(=O)Nc4ccccc43)n(CCN(C)C)c2=O)c1 (mixture of isomers),IC50,NCI-H460,63.7 µM
same,IC50,MDA-MB-231,21 µM
same,IC50,HT-29 [1],96 µM
CN(C)CCn1c(=O)c(=Cc2ccc3c(c2)OCO3)s/c1=C1\C(=O)Nc2ccccc21 (mixture of isomers),IC50,NCI-H460,0.82 µM
same,IC50,MDA-MB-231,3.23 µM
same,IC50,WI-38 [2],1.77 µM
same,IC50,SMMC-7721,2.74 µM
same,IC50,HT-29 [1],0.7 µM
CCN(CC)CCCn1c(=O)c(=Cc2cc(OC)c(OC)c(OC)c2)s/c1=C1\C(=O)Nc2cc(F)ccc21 (mixture of isomers),IC50,NCI-H460,1.41 µM
same,IC50,MDA-MB-231,> 200 µM
same,IC50,HT-29 [1],> 200 µM
CCN(CC)CCCn1c(=O)c(=Cc2cc(OC)c(OC)c(OC)c2)s/c1=C1\C(=O)Nc2ccc(Cl)cc21 (mixture of isomers),IC50,NCI-H460,2.99 µM
same,IC50,MDA-MB-231,> 200 µM
same,IC50,HT-29 [1],> 200 µM
CCN(CC)CCCn1c(=O)c(=Cc2ccc(O)cc2)s/c1=C1\C(=O)Nc2ccc(C)cc21 (mixture of isomers),IC50,NCI-H460,0.26 µM
same,IC50,MDA-MB-231,1.81 µM
same,IC50,WI-38 [2],5.75 µM
same,IC50,SMMC-7721,5.09 µM
same,IC50,HT-29 [1],0.77 µM
CCN(CC)CCCn1c(=O)c(=Cc2ccccc2O)s/c1=C1\C(=O)Nc2ccccc21 (mixture of isomers),IC50,NCI-H460,> 200 µM
same,IC50,MDA-MB-231,> 200 µM
same,IC50,HT-29 [1],> 200 µM
CCN(CC)CCCn1c(=O)c(=Cc2ccccc2O)s/c1=C1\C(=O)Nc2ccc(C)cc21 (mixture of isomers),IC50,NCI-H460,11.3 µM
same,IC50,MDA-MB-231,15.9 µM
same,IC50,HT-29 [1],8.07 µM
CCN(CC)CCCn1c(=O)c(=Cc2ccccc2O)s/c1=C1\C(=O)Nc2ccc(Br)cc21 (mixture of isomers),IC50,NCI-H460,51.7 µM
same,IC50,MDA-MB-231,19.9 µM
same,IC50,HT-29 [1],18.1 µM
CCN(CC)CCNC(=O)c1c(C)[nH]c(/C=C2\C(=O)Nc3ccc(F)cc32)c1C [SUNITINIB],IC50,NCI-H460,2.7 µM
same,IC50,MDA-MB-231,3.7 µM
same,IC50,WI-38 [2],8.56 µM
same,IC50,SMMC-7721,6.47 µM
same,IC50,HT-29 [1],1.3 µM
